The test system of test [1] is Cladosporium cladosporioides. Briefly: Antifungal activity against Cladosporium cladosporioides after 72 hrs. It is filed as functional. The method in brief:
(§1)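 TLC bioautography: compounds applied to TLC plates, sprayed with a fungal spore suspension in glucose and salt solution, incubated 72 h in darkness in a moistened chamber at 25 °C. Clear inhibition zones against a dark background read as the minimum amount (µg) inhibiting growth on the plate. Strains: C. cladosporioides SPC 140, C. sphaerospermum SPC 491. Nystatin and miconazole positive controls; ampicillin and chloramphenicol negative controls.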

The subject of test [2] is Cladosporium sphaerospermum. Briefly: Antifungal activity against Cladosporium sphaerospermum after 72 hrs. It is filed as functional. Put shortly: as §1

For the molecule `CC(=O)OC(C)(C)CNC(=O)/C=C/C=C/c1ccc2c(c1)OCO2` [CORCOVADINE], the MIC in test [1] and in test [2] was 1 µg throughout.

On to `CC(=O)OC(C)(C)CNC(=O)/C=C\C=C/c1ccc2c(c1)OCO2` [ISOCORCOVADINE], for which the MIC is 2.5 µg in test [1] and 1 µg in test [2].

Turning to `CC(C)CNC(=O)/C=C\C=C/c1ccc2c(c1)OCO2` [ISOPIPERLONGUMININE], the MIC in test [1] and in test [2] was 0.25 µg each time.

`Clc1ccc(COC(Cn2ccnc2)c2ccc(Cl)cc2Cl)c(Cl)c1` (stereo not drawn) [MICONAZOLE]: the MIC in test [1] and in test [2] was 1 µg throughout.

Regarding `CC(C)CNC(=O)/C=C/C=C/c1ccc2c(c1)OCO2` [PIPERLONGUMININE], the MIC in test [1] and in test [2] was 1 µg each time.

As to `COc1c(OC)c(OC)c2c3c(cc4ccccc42)NC(=O)c13` [PIPEROLACTAM C], the MIC in test [1] came out at 5 µg; in test [2], 50 µg.

For the molecule `COc1ccc(C/C=C/C=C/C(=O)NCC(C)C)cc1` [PIPEROVATINE], the MIC in test [1] and in test [2] was 1 µg throughout.

As for `CC(C)CNC(=O)/C=C/C=C\c1ccc2c(c1)OCO2` [SCUTIFOLAMIDE A], the MIC in test [1] and in test [2] was 5 µg throughout.

For NYSTATIN, the MIC in test [1] and in test [2] was 1 µg each time.
